# In the library only some 3% were active in any assay of this set; here they are far more common.
# PLCg1 inh: inhibitors of human phospholipase C gamma1; purified PLC-gamma1, fluorogenic substrate, fluorescence; inhibition, % at 12.2 µM; 0.84% of 370,000 active; AID 720700; in the data active = inhibition above about 9.5%
# DDE Tn6 FP inh: disrupts Tn6 cyclic peptide binding to fibrin D-Dimer-E complex | 0.21% of 370,000 active | inhibition, % at 8.3 µM | Fibrin DD(E) TRITC-Tn6 fluorescence polarization displacement | P02675 | AID 720509;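 active = inhibition above a per-campaign cutoff: mean of compounds within control limits plus 3 SD, cut at about 15% in these data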;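 also: 0% = median of all compound wells on the plate and 100% = blocking peptide control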
# CendR NRP1 mod: modulators of CendR peptide binding to human neuropilin-1 | O14786 | FAM-RPARPAR peptide binding to NRP-1, fluorescence polarization | inhibition, % at 25 µM | 0.85% of 360,000 active | AID 602438;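 active = inhibition or corrected inhibition above about 18%, plus a signal ratio from 0.5 to 1.5, limit read from the data, passing the limit was not always enough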
# Tn7 DDE FP: inhibitors of Tn7 peptide binding to human fibrin DD(E); AID 720508; 0.13% of 370,000 active; P02675; inhibition, % at 8.3 µM; FP displacement of FITC-Tn7 peptide from fibrin DD(E); 0% = median of compound wells per plate;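 active = inhibition above the mean of compounds falling within the control limits plus 3 SD of them, cut at about 14% in these data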;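 also: 0% = plate median of compound wells and 100% = 10 µM Aha-Tn7 peptide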
#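 Assay system: human fibrin DD(E) protein / Input: 2 µM fibrin DD(E) / Benchmarks: high control of 10 µM Aha-Tn7 peptide / Measured by: fluorescence polarization of the labelled Tn7 tracer / Medium: Tris buffer with calcium and detergent, pH 7.8 / Timing: 10 min compound pre-incubation, 3 h probe incubation at room temperature / Repeats: one replicate per compound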
# PLCb3 inh: PLC-beta3 (human) inhibition, primary screen. Q01970. Purified PLC-beta3, fluorogenic substrate, fluorescence. inhibition, % at 12.2 µM. 0.18% of 370,000 active. AID 720704; in the data active = inhibition above about 11%;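 also: 0% = median of compound wells on plate and 100% = full blocker control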
# proKLK7 act: proKLK7 (human) activation, primary screen; AID 652039; 0.9% of 370,000 active; activation, % at 7 µM; purified proKLK7, EDANS-DABCYL substrate fluorescence; 100% is mature enzyme control, 0% vehicle; P49862;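 active = activation above the mean of all tested compounds plus 3 SD, computed per campaign excluding outliers beyond control limits, cut at about 13% in these data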
# Target sequence (P49862 whole entry, looked up): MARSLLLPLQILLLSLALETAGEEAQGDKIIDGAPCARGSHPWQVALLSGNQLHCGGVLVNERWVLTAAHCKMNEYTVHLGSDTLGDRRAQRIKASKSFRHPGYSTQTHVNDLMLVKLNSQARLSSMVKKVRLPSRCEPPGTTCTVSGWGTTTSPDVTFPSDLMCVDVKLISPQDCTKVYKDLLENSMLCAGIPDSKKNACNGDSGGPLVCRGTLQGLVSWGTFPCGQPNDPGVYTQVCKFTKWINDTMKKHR
# KLK7 act conf: confirmation of human kallikrein-7 zymogen activators; shares compounds with proKLK7 act; purified proKLK7, EDANS-DABCYL substrate fluorescence; scaled: vehicle 0, mature enzyme 100; activation, % at 7 µM; 68% of 3,200 active; AID 686949;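 active = activation, as change over the incubation, above the mean of all tested compounds plus 3 SD, cut at about 13% in these data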
# EDANS interfere: counter-screen for kallikrein-7 activators: EDANS-DABCYL optical interference | shares compounds with proKLK7 act | EDANS-DABCYL substrate fluorescence interference, no enzyme, 4 h; solvent 0%, active enzyme control 100% | activation, % at 7 µM | 80% of 3,200 active | AID 686952;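 active = activation above the all-compound mean plus 3 SD, ignoring values outside control-based bounds, cut at about 4.8% in these data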;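 also: value is the 4 h activation minus the activation read at time zero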
# EDANS interf: counter-screen for kallikrein-7 activators: EDANS-DABCYL interference, dose response; EC50, µM; 20% of 250 active; shares compounds with proKLK7 act; EDANS-DABCYL peptide fluorescence interference, no enzyme;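 active = compounds that raise the fluorescence signal in this interference counterscreen, with EC50 at or below 10 µM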;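 also: intact quenched peptide substrate alone read at 355 nm excitation and 520 nm emission; signal is fluorescence gain from T0 to T4 after four hours at room temperature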
# * = called active by the depositor; i = inactive; x = no result given.
SMILES,PLCg1 inh,DDE Tn6 FP inh,CendR NRP1 mod,Tn7 DDE FP,PLCb3 inh,proKLK7 act,KLK7 act conf,EDANS interfere,others
COc1cccc2c(=O)c3c(cnn3C)n(C)c12,i,-2.0,5.6,6.5,i,49.4*,67.8*,67.3*,
COC(=O)[C@]12C[C@H](CC(=O)N3CCOCC3)C(=O)N(CCc3ccc(OC)c(OC)c3)C1=C[C@H](C(C)C)O[C@@H]2C1CC1,2.5,-2.8,x,-0.5,3.3,0.0,x,x,
CCN(C(=O)c1cc2c(=O)n3ccccc3nc2n1CCCOC)C1CCCCC1,i,0.9,3.0,12.3,i,54.7*,76.4*,78.2*,
COC(=O)Cc1c(C)c2ccc(O)c(CNCc3ccc(OC)c(OC)c3)c2oc1=O,i,-5.3,20.1,1.7,i,62.8*,76.8*,65.0*,EDANS interf=>69.5
CCn1cc(C2C(C(=O)Nc3cc(C)ccn3)=C(C)NC3=C2C(=O)CC(C)(C)C3)c(C)n1 (configuration not stated),-441.2,3.8,-8.4,4.2,-402.3,20.1*,7.6,14.7*,
COc1ccc(CN(CCN2CCOCC2)C(=O)c2cc(F)ccc2F)cc1OC,2.3,-0.9,x,-1.8,3.1,-0.2,x,x,
C=CCN1[C@@H](C)COc2cc(N3CCSCC3)ccc2S1(=O)=O,0.0,-7.0,x,-1.8,-2.5,0.6,x,x,
COc1ccc2oc(C(=O)Nc3nnc(C)s3)c(C)c2c1,-220.9,-4.7,-9.9,-2.7,-271.4,20.8*,0.9,3.5,
CCOc1ccc(Oc2c(C)oc3cc(O)ccc3c2=O)cc1,-448.7,7.5,-13.0,-1.0,i,-24.8,x,x,
CN1C(=O)c2cc(NC(=O)Nc3ccccc3)ccc2OC[C@H]2O[C@@H](CC(=O)NC3Cc4ccccc4C3)CC[C@@H]21,6.2,-3.8,x,-8.7,1.3,-0.1,x,x,
O=C(Nc1ccc(C(F)(F)F)cc1)OC1CC2CC1[C@H]1CCCCN1C2 (some centres not stated),-0.9,8.6,x,-2.3,-0.5,0.0,x,x,
COc1cc2ccccc2nn1,-353.4,6.3,6.5,-2.1,-377.3,23.4*,32.7*,39.1*,
Cc1ccccc1CN1CCCCC(NC(=O)c2cccc(F)c2)C1=O (configuration not stated),-2.3,-6.4,x,8.0,0.2,-0.3,x,x,
CCCc1cc(NCCCCO)n2c(nc3ccccc32)c1C#N,i,-8.9,-5.0,-0.6,i,25.4*,-20.1,-12.4,
CCOC(=O)c1c(NC(=O)COC(=O)c2ccccn2)sc(C(=O)N(C)C)c1C,1.2,-14.0,2.5,0.0,-61.9,0.6,x,x,
O=C(NNS(=O)(=O)c1ccccc1[N+](=O)[O-])c1ccccc1Cl,-1.1,0.1,4.5,-0.2,-4.5,-0.5,x,x,
CC(=O)Nc1ccc2nc(-c3ccncc3)[nH]c2c1,i,-7.3,0.1,-1.6,i,21.7*,17.0*,21.4*,
O=C(O)c1cc(-c2cccc(Cl)c2)nc2nc(N3CCCCC3)sc12,-321.5,-1.7,-25.7,1.8,-381.9,26.1*,30.9*,31.0*,
CC(C)(N[C@@H](Cc1c[nH]c2ccccc12)C(=O)NCCCc1ccccc1)C(=O)NCc1ccccc1,-0.9,8.7,x,-4.1,1.0,x,x,x,
COc1cc2c(C#N)c(N3CCOCC3)nc(N)c2c(N)n1,i,-5.3,0.0,-3.1,i,22.5*,21.4*,23.3*,
COc1ccc(/C=N/NC(=O)c2cc3c(ccc4ccccc43)o2)cc1OC,-389.6,-8.9,12.8,2.5,i,42.7*,58.2*,4.5*,EDANS interf=>69.5
Cc1ccc2nc(NC(=O)c3cccs3)sc2c1,-66.8,-7.1,9.6,2.6,-93.1,27.0*,4.3,11.6*,
COc1ncccc1-c1cnc2cccnn12,i,6.7,-0.5,-6.2,i,33.9*,58.1*,58.5*,
Cc1cc(C)c2cc3c(ccn3C3OC[C@H](O)[C@H](O)[C@H]3O)cc2n1 (some centres not stated),i,-3.3,-2.8,2.6,i,22.8*,48.0*,47.1*,
O=C(COC(=O)c1cc(-c2ccco2)nc2ccccc12)NCc1ccccc1,-96.7,1.4,-16.4,0.0,-131.8,21.5*,51.5*,54.9*,
SMILES,PLCg1 inh,DDE Tn6 FP inh,CendR NRP1 mod,Tn7 DDE FP,PLCb3 inh,proKLK7 act,KLK7 act conf,EDANS interfere,others
Cc1nnc(N/N=C/c2c(Cl)cccc2Cl)n1N,4.6,6.1,-12.0,7.3,4.8,0.4,x,x,
Cc1nnc(SCC(=O)Nc2nc(-c3ccccc3)cs2)n1N,-6.6,5.1,-7.5,5.3,-0.2,-0.6,x,x,
COc1ccc(-c2cc(C(=O)NCCN3CCOCC3)c3ccccc3n2)cc1OC,-114.8,14.6,10.6,-1.6,-174.6,-0.6,x,x,
c1ccc(C2Nc3ccccc3-c3nc4ccccc4n32)nc1 (configuration not stated),-478.9,-6.1,-1.8,-2.5,i,36.3*,14.2*,16.4*,
CCN(CC)CCn1cnc2c([nH]c3cccc(OC)c32)c1=O,-352.1,5.2,8.8,-4.5,-387.0,67.3*,27.9*,30.9*,
Cc1cccc(S(=O)(=O)N2CCC[C@H]2C(=O)N2CCC[C@@H]2C(=O)NCc2ccccc2)c1,-1.0,2.9,x,5.4,0.2,0.1,x,x,
S=C(NCc1ccccc1)N/N=C/c1cccs1,3.0,-1.7,10.5,-0.1,-1.5,0.4,x,x,
Cc1oc2c(c(C)cc3oc(=O)c(CC(=O)N[C@@H](CCCNC(N)=O)C(=O)O)c(C)c32)c1C,i,5.8,-3.4,-1.4,i,22.0*,20.9*,13.8*,EDANS interf=>69.5
CC(C)(C)NC(=O)c1nc2nc(-c3ccccc3)cc(C(F)(F)F)n2n1,-9.3,2.8,-3.6,-2.9,-10.3,1.2,x,x,
CCCC[C@H]1C2CC(OC(=O)Nc3ccccc3)C(C2)[C@H]2CCCCN21 (some centres not stated),0.0,-2.9,x,1.5,-1.4,-0.3,x,x,
COc1ccc(-n2c(SCC(=O)Nc3ccc(Oc4ccccc4)cc3)nnc2-c2cccnc2)cc1,1.9,-3.7,x,5.3,-2.5,0.9,x,x,
